Measured values reported in ChEMBL document CHEMBL1134348, “Novel glucocorticoid antedrugs possessing a 17beta-(gamma-lactone) ring” (J Med Chem, 2001).

Legend:
Rattus norvegicus [1] = test: Inhibition of rat ear edema as percentage change in mean weight (56.03 +/- 1.41 mg) from control group of 55.67+/-1.22 mg at 1.56 ug dose; type: functional
Rattus norvegicus [2] = test: Inhibition of rat ear edema as percentage change in mean weight (50.65 +/- 1.18 mg) from control group of 55.67+/-1.22 mg at 25 ug dose; type: functional
[3] = half life in human plasma.; type: ADME, organism-based
In short: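 Pooled heparinised plasma from 4 volunteers, stored at −20 °C; compound spiked to final 30 ug/mL at 37 °C. Half-life taken from additional time points in this incubation; reaction stopped with 2 M citric acid, samples frozen overnight and centrifuged. Supernatant analysed by reverse-phase HPLC with UV at 240 nm, internal standard dexamethasone or hydrocortisone; duplicates.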

[4] = % stability in human plasma after 10 minutes.; type: ADME, organism-based; conditions: plasma, read-out: Stability
In short: (§1)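 Pooled heparinized plasma from 4 volunteers was incubated at 37 °C with test compound at a final concentration of 30 ug/mL, with DMSO-only controls. The reaction was stopped with 2 M citric acid at 10 and 60 min, with a zero-time sample. Supernatants were analysed by reversed-phase HPLC at 240 nm against an internal standard, in duplicate, and reported as % compound remaining.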

Rattus norvegicus [5] = test: Inhibition of rat ear edema as percentage change in mean weight (44.05+/-1.18 mg) from control group of 55.67+/-1.22 mg at 100 ug dose; type: functional
[6] = % stability in krebs buffer after 60 minutes.; type: physicochemical; conditions: Krebs buffer; read-out: Stability
In short: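 Test compound, at a final concentration of 30 ug/mL, was spiked into Krebs buffer at 37 °C for 60 min, then quenched with 2 M citric acid. Supernatant was analysed by reversed-phase HPLC with UV detection at 240 nm and an internal standard, in duplicate. The read-out was % compound remaining.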

[7] = % stability in human plasma after 60 minutes.; type: ADME, organism-based; conditions: plasma, read-out: Stability; in short: as §1
Rattus norvegicus [8] = test: Inhibition of rat ear edema as percentage change in mean weight (54.86 +/- 1.35 mg) from control group of 55.67+/-1.22 mg at 6.25 ug dose; type: functional

CC1(C)O[C@@H]2CC3C4C[C@H](F)C5=CC(=O)C=C[C@]5(C)[C@@]4(F)[C@@H](O)C[C@]3(C)[C@]2(SC2CCOC2=O)O1 (stereo partly drawn)
Decrease (Rattus norvegicus [1]): 0% | Decrease (Rattus norvegicus [2]): 9.01% | half-life [3]: 4 min | remaining at 10 min [4]: 24% | Decrease (Rattus norvegicus [5]): 20.9% | remaining at 1 h [6]: 74% | remaining at 1 h [7]: 0% | Decrease (Rattus norvegicus [8]): 1.46%
